Assay results: ChEMBL document CHEMBL3120102, “Structure-based design, synthesis and biological evaluation of novel anthra[1,2-d]imidazole-6,11-dione homologues as potential antitumor agents” (2013)

Tests used:
Type in all cases: functional
MDA-MB-468 = assay: Cytotoxicity against human MDA-MB-468 cells assessed as growth inhibition after 48 hrs by SRB assay
Method in brief: (§1)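 NCI 60-cell-line screen, five-dose stage: each cell line exposed for 48 h to five concentrations spanning five log steps; cellular protein measured by sulforhodamine B colorimetry. A time-zero cell control and plates without drug are used to derive GI50, TGI and LC50 from log-concentration dose-response curves.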

BT-549 = assay: Cytotoxicity against human BT549 cells assessed as growth inhibition after 48 hrs by SRB assay
Method in brief: (§2)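 NCI 60-cell-line five-dose screen at […]. Drug exposure was 48 h, followed by sulforhodamine B protein staining. GI50, TGI and LC50 were calculated against a time-zero control and untreated plates, with dose–response curves plotted from log10 concentration.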

PC-3 = assay: Cytotoxicity against human PC3 cells assessed as growth inhibition after 48 hrs by SRB assay; method in brief: as §1
[1] = (§3) Cytotoxicity against human UO31 cells assessed as growth inhibition after 48 hrs by SRB assay; conditions: UO-31, 48 h
Method in brief: (§4)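 NCI 60-cell-line screen, two stages. Five-dose testing at […]. Cellular protein measured by sulforhodamine B colorimetry after 48 h drug exposure. A time-zero control and drug-free plates are used to derive GI50, TGI and LC50 from dose-response curves plotted as log10 concentration per cell line.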

UO-31 = assay: as §3; method in brief: as §4
RXF 393 = assay: Cytotoxicity against human RXF393 cells assessed as growth inhibition after 48 hrs by SRB assay; method in brief: as §1
ACHN = assay: Cytotoxicity against human ACHN cells assessed as growth inhibition after 48 hrs by SRB assay; method in brief: as §2
A498 = assay: Cytotoxicity against human A498 cells assessed as growth inhibition after 48 hrs by SRB assay; method in brief: as §2
786-0 = assay: Cytotoxicity against human 786-0 cells assessed as growth inhibition after 48 hrs by SRB assay; method in brief: as §2
[2] = (§5) Cytotoxicity against human NCI-ADR-RES cells assessed as growth inhibition after 48 hrs by SRB assay; method in brief: as §1
NCI/ADR-RES = assay: as §5; method in brief: as §1
OVCAR-3 = assay: Cytotoxicity against human OVCAR3 cells assessed as growth inhibition after 48 hrs by SRB assay; method in brief: as §1
[3] = (§6) Cytotoxicity against human OVCAR4 cells assessed as growth inhibition after 48 hrs by SRB assay; conditions: OVCAR-4, 48 h; method in brief: as §1
OVCAR-4 = assay: as §6; method in brief: as §1
IGROV-1 = assay: Cytotoxicity against human IGROV1 cells assessed as growth inhibition after 48 hrs by SRB assay; method in brief: as §2
SK-MEL-2 = assay: Cytotoxicity against human SK-MEL-2 cells assessed as growth inhibition after 48 hrs by SRB assay; method in brief: as §1
MDA-MB-435 = assay: Cytotoxicity against human MDA-MB-435 cells assessed as growth inhibition after 48 hrs by SRB assay; method in brief: as §1
Malme-3M = assay: Cytotoxicity against human MALME-3M cells assessed as growth inhibition after 48 hrs by SRB assay; method in brief: as §2
LOX IMVI = assay: Cytotoxicity against human LOXIMVI cells assessed as growth inhibition after 48 hrs by SRB assay; method in brief: as §2
SF-539 = assay: Cytotoxicity against human SF539 cells assessed as growth inhibition after 48 hrs by SRB assay; method in brief: as §1
HT-29 = assay: Cytotoxicity against human HT-29 cells assessed as growth inhibition after 48 hrs by SRB assay; method in brief: as §2
HCT-15 = assay: Cytotoxicity against human HCT15 cells assessed as growth inhibition after 48 hrs by SRB assay; method in brief: as §2
NCI-H522 = assay: Cytotoxicity against human NCI-H522 cells assessed as growth inhibition after 48 hrs by SRB assay; method in brief: as §1
NCI-H460 = assay: Cytotoxicity against human NCI-H460 cells assessed as growth inhibition after 48 hrs by SRB assay; method in brief: as §1
NCI-H322M = assay: Cytotoxicity against human NCI-H322M cells assessed as growth inhibition after 48 hrs by SRB assay; method in brief: as §1
NCI-H23 = assay: Cytotoxicity against human NCI-H23 cells assessed as growth inhibition after 48 hrs by SRB assay; method in brief: as §1
SR = assay: Cytotoxicity against human SR cells assessed as growth inhibition after 48 hrs by SRB assay; method in brief: as §4
HL-60(TB) = assay: Cytotoxicity against human HL-60(TB) cells assessed as growth inhibition after 48 hrs by SRB assay
Method in brief: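 NCI 60-cell panel five-concentration stage (0.01, 0.1, 1, 10, 100) in HL-60(TB). Cellular protein was measured by sulforhodamine B colorimetry after 48 h of exposure. A time-zero cell control and untreated plates allowed calculation of GI50, TGI and LC50. These were read from log10 concentration dose-response curves.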

[4] = Cytotoxicity against human Hs578T cells assessed as cell growth at 10 uM after 48 hrs by SRB assay; conditions: Hs-578T, read-out: Activity
[5] = read-out: LC50 (the source's name)

## CCCSc1nc2ccc3c(c2[nH]1)C(=O)c1ccccc1C3=O
MDA-MB-468
  growth inhibition (GI): Dose-dependent effect
MDA-MB-468; MDA-MB-468, 48 h
  GI50: 6.38 µM
  LC50: > 100 µM
  TGI: > 100 µM
BT-549
  growth inhibition (GI): Dose-dependent effect
BT-549; BT-549, 48 h
  GI50: 33.4 µM
  LC50 (concentration killing 50% of cells): > 100 µM
  TGI: > 100 µM
PC-3
  growth inhibition (GI): Dose-dependent effect
PC-3; PC-3, 48 h
  GI50: 11.3 µM
  LC50: > 100 µM
  TGI: > 100 µM
[1]
  GI50: 2.53 µM
  LC50: > 100 µM
  TGI: 70.2 µM
UO-31
  growth inhibition (GI): Dose-dependent effect
RXF 393
  growth inhibition (GI): Dose-dependent effect
RXF 393; RXF 393, 48 h
  GI50: 2.65 µM
  TGI: 8.1 µM
RXF 393; RXF 393, 48 h, read-out: LC50 (the source's name)
  CC50: > 100 µM
ACHN
  GI50: 2.69 µM
  TGI: 42.8 µM
  growth inhibition (GI): Dose-dependent effect
ACHN; [5]
  CC50: > 100 µM
A498
  growth inhibition (GI): Dose-dependent effect
A498; A498, 48 h
  GI50: 13.9 µM
  TGI: > 100 µM
A498; A498, 48 h, read-out: LC50 (the source's name)
  CC50: > 100 µM
786-0
  growth inhibition (GI): Dose-dependent effect
786-0; 786-0, 48 h
  GI50: 2.13 µM
  LC50 (concentration causing 50% net cell kill): 9.04 µM
  TGI: 4.39 µM
[2]
  GI50: 2.37 µM
  LC50 (concentration causing 50% net cell kill): > 100 µM
  TGI: > 100 µM
NCI/ADR-RES
  growth inhibition (GI): Dose-dependent effect
OVCAR-3
  growth inhibition (GI): Dose-dependent effect
OVCAR-3; OVCAR-3, 48 h
  GI50: 3.97 µM
  LC50 (50% lethal concentration): > 100 µM
  TGI: 37.6 µM
[3]
  GI50: 5.05 µM
  LC50 (concentration killing 50% of cells): > 100 µM
  TGI: > 100 µM
OVCAR-4
  growth inhibition (GI): Dose-dependent effect
IGROV-1
  growth inhibition (GI): Dose-dependent effect
IGROV-1; IGROV-1, 48 h
  GI50: 4.03 µM
  LC50: > 100 µM
  TGI: > 100 µM
SK-MEL-2
  growth inhibition (GI): Dose-dependent effect
SK-MEL-2; SK-MEL-2, 48 h
  GI50: 15.9 µM
  LC50 (50% lethal concentration): > 100 µM
  TGI: > 100 µM
MDA-MB-435
  growth inhibition (GI): Dose-dependent effect
MDA-MB-435; MDA-MB-435, 48 h
  GI50: > 100 µM
  LC50: > 100 µM
  TGI: > 100 µM
Malme-3M
  GI50: 4.27 µM
  TGI: > 100 µM
  growth inhibition (GI): Dose-dependent effect
Malme-3M; [5]
  CC50: > 100 µM
LOX IMVI
  GI50: 3.69 µM
  LC50: > 100 µM
  TGI: > 100 µM
  growth inhibition (GI): Dose-dependent effect
SF-539
  growth inhibition (GI): Dose-dependent effect
SF-539; SF-539, 48 h
  GI50: 3.07 µM
  TGI: 32 µM
SF-539; SF-539, 48 h, read-out: LC50 (the source's name)
  CC50: > 100 µM
HT-29
  growth inhibition (GI): Dose-dependent effect
HT-29; HT-29, 48 h
  GI50: > 100 µM
  TGI: > 100 µM
HT-29; HT-29, 48 h, read-out: LC50 (the source's name)
  CC50: > 100 µM
HCT-15
  growth inhibition (GI): Dose-dependent effect
HCT-15; HCT-15, 48 h
  GI50: > 100 µM
  LC50 (concentration killing 50% of cells): > 100 µM
  TGI: > 100 µM
NCI-H522
  growth inhibition (GI): Dose-dependent effect
NCI-H522; NCI-H522, 48 h
  GI50: 11.6 µM
  TGI: > 100 µM
NCI-H522; NCI-H522, 48 h, read-out: LC50 (the source's name)
  CC50: > 100 µM
NCI-H460
  growth inhibition (GI): Dose-dependent effect
NCI-H460; NCI-H460, 48 h
  GI50: 44.7 µM
  LC50: > 100 µM
  TGI: > 100 µM
NCI-H322M
  GI50: > 100 µM
  LC50 (concentration killing 50% of cells relative to time zero): > 100 µM
  TGI: > 100 µM
  growth inhibition (GI): Dose-dependent effect
NCI-H23
  growth inhibition (GI): Dose-dependent effect
NCI-H23; NCI-H23, 48 h
  GI50: 48 µM
  LC50: > 100 µM
  TGI: > 100 µM
SR
  GI50: 4.63 µM
  LC50 (50% lethal concentration): > 100 µM
  TGI: > 100 µM
  growth inhibition (GI): Dose-dependent effect
HL-60(TB)
  growth inhibition (GI): Dose-dependent effect
HL-60(TB); HL-60, 48 h
  GI50: 68.4 µM
  LC50: > 100 µM
  TGI: > 100 µM
[4]
  growth at 10 µM: 33.3%
